HTRA1 inhibitor – blocks human HTRA1 serine peptidase; Q92743; recombinant HTRA1, FP-rhodamine activity-based probe, fluorescence polarization; inhibition, % at 5.96 µM; 340,000 tested, 0.5% active; AID 504803; in the data active = inhibition above about 36%
Target sequence (Q92743 whole entry, looked up): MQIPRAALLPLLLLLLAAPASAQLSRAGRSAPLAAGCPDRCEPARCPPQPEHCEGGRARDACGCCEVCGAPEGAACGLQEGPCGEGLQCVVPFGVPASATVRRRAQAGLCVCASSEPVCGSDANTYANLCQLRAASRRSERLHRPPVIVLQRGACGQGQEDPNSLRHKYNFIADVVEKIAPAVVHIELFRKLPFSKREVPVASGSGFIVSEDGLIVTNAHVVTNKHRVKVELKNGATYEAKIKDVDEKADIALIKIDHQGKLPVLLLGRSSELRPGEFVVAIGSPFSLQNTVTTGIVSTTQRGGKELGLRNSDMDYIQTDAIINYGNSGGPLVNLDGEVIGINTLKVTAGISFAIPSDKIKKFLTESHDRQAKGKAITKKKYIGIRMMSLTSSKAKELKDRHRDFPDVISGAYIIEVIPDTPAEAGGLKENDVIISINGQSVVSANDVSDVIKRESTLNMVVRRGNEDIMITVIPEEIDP
Tn7 DDE FP – DD(E)-Tn7 binding inhibition, primary FP screen; FP displacement of FITC-Tn7 peptide from fibrin DD(E); 0% = median of compound wells per plate; inhibition, % at 8.3 µM; P02675; AID 720508; 370,000 tested, 0.13% active;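 active = inhibition above the mean of compounds falling within the control limits plus 3 SD of them, cut at about 14% in these data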
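Also added: labelled Tn7 tracer, 0.1 µM; Assay system: human fibrin DD(E) protein; Amount: 2 µM fibrin DD(E); Schedule: 10 min compound pre-incubation, 3 h probe incubation at room temperature; Repeats: one replicate per compound; Read-out basis: percent inhibition; Measured by: fluorescence polarization of the labelled Tn7 tracer.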
TCR CD3 inh – human TCR-CD3 binding inhibition. TAMRA-labeled TCR probe fluorescence, biochemical. 360,000 tested, 0.37% active. inhibition, % at 9.4 µM; in the data active = inhibition above about 19%;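 also: recombinant mutant TCR 2C K166C tagged with TAMRA read by polarization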
ABHD4 inh – inhibits mouse alpha/beta hydrolase domain 4; purified mABHD4, FP-Rh probe fluorescence polarization; 370,000 tested, 0.54% active; Q8VD66; AID 720543; inhibition, % at 8.92 µM;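 active = inhibition exceeding the mean over every tested compound plus 3 SD, cut at about 30% in these data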
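Doses – 8.92 µM, single dose · Material – wild-type mouse ABHD4 protein · Replication – single well per compound (singlicate) · Measure – percent inhibition of probe binding, normalized to plate controls · Schedule – 45 min compound pre-incubation plus 60 min probe step, 25 °C · Detection – fluorescence polarization with parallel and perpendicular emission, 525/598 nm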
Tn6 DDE FP – inhibitors of Tn6 peptide binding to human fibrin DD(E) | 370,000 tested, 0.21% active | Fibrin DD(E) TRITC-Tn6 fluorescence polarization displacement | inhibition, % at 8.3 µM;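 active = inhibition above a per-campaign cutoff: mean of compounds within control limits plus 3 SD, cut at about 15% in these data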
Tn6 DDE ctr – counter-screen hit for Tn6 peptide-fibrin DD(E) binding disruption. AID 720621. 680 tested, 2% active. shares compounds with Tn6 DDE FP. inhibition, % at 8.3 µM. TRITC-Tn6 fluorescence polarization displacement; 0% = median of compound wells, not DMSO;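 active = inhibition above the mean of test compounds lying between the control limits plus 3 SD of those, cut at about 14% in these data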
DDE Tn6 confirm – DD(E)-Tn6 binding inhibition, FP confirmation. 680 tested, 10% active. FP displacement of TRITC-Tn6 peptide from DD(E); 0% = per-plate median of test wells. shares compounds with Tn6 DDE FP. inhibition, % at 8.3 µM. AID 720631;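 active = inhibition above the mean of compounds lying within the control limits plus 3 SD, cut at about 16% in these data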
Large screens that a line does not name were inactive (follow-up assays come after a bar, where shown); ! = not confirmed by another sample. Sampled rows, rich in hits. Any-hit rate of the full collection: about 1.3%.

CCOC(=O)N1CCN(C(=O)C[C@H]2C(=O)N(CCCOC)C3=CCCC[C@@]32C(=O)OCC)CC1	Tn6 DDE FP 15 (no result: HTRA1 inhibitor, TCR CD3 inh) | Tn6 DDE ctr inactive | DDE Tn6 confirm inactive
CN1C(=O)C(O)(CC(=O)/C=C\c2ccc3c(c2)OCO3)c2ccccc21 (stereo unspecified)	none (no result: HTRA1 inhibitor)
O=C(Nc1ccccc1F)Oc1cccc(OC(=O)Nc2ccccc2F)c1	Tn6 DDE FP 15 | Tn6 DDE ctr inactive | DDE Tn6 confirm inactive
COc1cc2c(cc1OC)C(=O)C(c1ccc3c(c1)OCO3)CC2 (stereo unspecified)	none
COc1ccc(NC(=O)C2CCCN2C(=O)NC2CCCCC2)cc1 (stereo unspecified)	Tn6 DDE FP 17 | Tn6 DDE ctr inactive | DDE Tn6 confirm inactive
O=C(Cn1[nH]c(=O)c2ccccc2c1=O)OCC(=O)c1ccccc1Cl	Tn6 DDE FP 16 | Tn6 DDE ctr inactive | DDE Tn6 confirm inactive
O=C(COC(=O)CC1CC2CCC1C2)NC(=O)NCc1ccco1 (stereo unspecified)	Tn6 DDE FP 20 | Tn6 DDE ctr inactive | DDE Tn6 confirm inactive
Cc1ccccc1CNC(=O)c1csc([C@H]2C[C@H](O)[C@@H](CO)O2)n1	none (no result: HTRA1 inhibitor)
CC1CCN(S(=O)(=O)c2ccc(C(=O)Nc3nnc(C4CC4)o3)cc2)CC1	Tn6 DDE FP 21 | Tn6 DDE ctr inactive | DDE Tn6 confirm inactive
O=C(CC1C(=O)NCCN1Cc1cccc(Oc2ccccc2)c1)NCc1cccnc1 (stereo unspecified)	none
O=C(COc1ccccc1C(=O)Nc1ccccc1)c1ccc(F)cc1	none
CCCCCNC(=O)C(c1cc2ccccc2o1)n1c(=O)c(-c2ccco2)nc2ccccc21 (stereo unspecified)	none (no result: HTRA1 inhibitor)
CC(C)(C)NC(=O)/C(=C\c1ccco1)NC(=O)c1cccs1	none
CC(=O)c1ccc(NC(=O)Nc2ccc([N+](=O)[O-])cc2)cc1	none
O=c1nc(N2CCCCC2)nc(Nc2ccccc2)[nH]1	none
CCOc1ccc(S(=O)(=O)NCCC(=O)NCCOc2ccccc2OC)cc1	Tn6 DDE FP 22 | Tn6 DDE ctr inactive | DDE Tn6 confirm inactive
Cc1[nH]c2c(ccc3cccnc32)c1C	none
COc1cccc(C(=O)N2CCCC(c3nc(-c4cccs4)no3)C2)c1 (stereo unspecified)	none
CCOC(=O)c1sc(N(Cc2ccccc2)C(=O)COC(=O)c2ccc(O)cc2)nc1C	Tn6 DDE FP 27 | Tn6 DDE ctr inactive | DDE Tn6 confirm inactive
COc1ccc2ccccc2c1C=NNC(=O)c1cc(-c2ccc(C)c(C)c2)n[nH]1	Tn6 DDE FP 26 (no result: HTRA1 inhibitor, TCR CD3 inh) | Tn6 DDE ctr inactive | DDE Tn6 confirm 16
Fc1ccc2nc(C3CCCCN3Cc3nc(CC4CC4)no3)[nH]c2c1 (stereo unspecified)	Tn6 DDE FP 16 | Tn6 DDE ctr inactive | DDE Tn6 confirm inactive
CCOC(=O)N1N=C(C)CC1(O)c1ccccc1 (stereo unspecified)	none
CCCCCCCC/C=C\CCCCCCCC(=O)O	none
COc1cccc(NC(=O)c2ccccc2N2C(=O)C3C4C=CC(C4)C3C2=O)c1 (stereo unspecified)	Tn6 DDE FP 16 | Tn6 DDE ctr inactive | DDE Tn6 confirm inactive
COc1ccc(CCN2CC(C(=O)OCC(=O)c3c(N)n(CC(C)C)c(=O)n(C)c3=O)CC2=O)cc1OC (stereo unspecified)	Tn6 DDE FP 44 | Tn6 DDE ctr inactive | DDE Tn6 confirm inactive
O=C(CSc1nnc(-c2ccccn2)n1Cc1ccco1)Nc1ccc2c(c1)OCO2	Tn6 DDE FP 15 | Tn6 DDE ctr inactive | DDE Tn6 confirm inactive
COc1ccc(C(=O)N/N=C/c2c(C)[nH]c(=O)[nH]c2=O)cc1	none
NC(=O)Cc1nc(-c2ccc([N+](=O)[O-])cc2)cs1	none
CC(=O)NCc1ccc(S(=O)(=O)NC(C(=O)O)C(C)C)cc1 (stereo unspecified)	Tn6 DDE FP 16 | Tn6 DDE ctr inactive | DDE Tn6 confirm inactive
O=C(COc1ccc2ccccc2c1)Nc1cccc(C(=O)Nc2ccccc2C(=O)O)c1	none
C/C(CC1CC(COCC(C)C)OC1=O)=N\NC(N)=S (stereo unspecified)	none
COc1ccc(OC)c(-c2nnc(SCC(=O)N3CCOCC3)o2)c1	Tn6 DDE FP 19 | Tn6 DDE ctr inactive | DDE Tn6 confirm inactive
O=c1[nH]nc(SCc2ccccc2Cl)n1-c1ccc2c(c1)OCCO2	Tn6 DDE FP 16 (no result: HTRA1 inhibitor) | Tn6 DDE ctr inactive | DDE Tn6 confirm inactive
CCCCCOCC1CC(C/C(C)=N/NC(N)=S)C(=O)O1 (stereo unspecified)	Tn6 DDE FP 15 | Tn6 DDE ctr inactive | DDE Tn6 confirm inactive
O=C(OCc1cc([N+](=O)[O-])cc2c1OCOC2)c1ccccn1	Tn6 DDE FP 18 | Tn6 DDE ctr inactive | DDE Tn6 confirm inactive
CCc1ccccc1NC(=O)C1NC(=O)CC1c1ccccc1 (stereo unspecified)	none
N/C(=N\OC(=O)c1cccs1)c1cccc([N+](=O)[O-])c1	none
COCCN(CC1CCCN(C2Cc3ccccc3C2)C1)C(=O)c1ccc(C(C)=O)cc1 (stereo unspecified)	Tn6 DDE FP 16 | Tn6 DDE ctr inactive | DDE Tn6 confirm inactive
O=C(O)c1cn(-c2ccc(N3CCCC3)c(F)c2)c2c(F)c(F)c(F)cc2c1=O	Tn6 DDE FP 18 | Tn6 DDE ctr inactive | DDE Tn6 confirm inactive
CCCS(=O)(=O)NC(=O)C1(C)CCN(C(=O)c2cccc(OC(F)(F)F)c2)C1 (stereo unspecified)	Tn6 DDE FP 15 (no result: HTRA1 inhibitor) | Tn6 DDE ctr inactive | DDE Tn6 confirm inactive
COc1ccc(NC(=O)C(=O)N/N=C/c2cccnc2)c(OC)c1	Tn6 DDE FP 16 | Tn6 DDE ctr inactive | DDE Tn6 confirm inactive
O=C(COc1ccccc1)Nc1nc2cc3c(cc2s1)OCCO3	none
Cc1ccc(-c2csc3nc4cc(C(=O)NC5CCC(O)CC5)ccc4c(=O)n23)cc1 (stereo unspecified)	Tn6 DDE FP 17 | Tn6 DDE ctr inactive | DDE Tn6 confirm inactive
Cc1ccc(S(=O)(=O)N2C[C@H]3N(C(=O)OC(C)C)N(C(=O)OC(C)C)C[C@H](OC(=O)NCc4ccccc4F)[C@@]3(O)C2)cc1	none
Cc1ccc(C2CCC3(CCC(=O)N3CCO)CC2)cc1 (stereo unspecified)	Tn6 DDE FP 20! (no result: HTRA1 inhibitor, TCR CD3 inh) | Tn6 DDE ctr inactive | DDE Tn6 confirm inactive
Oc1c(C(Nc2cccc(C(F)(F)F)c2)c2ccncc2)ccc2cccnc12 (stereo unspecified)	none
O=C(N/N=C/c1cc(Cl)ccc1O)C(=O)Nc1ccccc1OC(F)(F)C(F)F	none
O=S(=O)(c1ccc(Br)cc1F)N1CCC(O)CC1	none

Source: PubChem BioAssay (The Scripps Research Institute Molecular Screening Center)
